Screening results from PubChem BioAssay.
An excerpt weighted towards active compounds, which were near 4.5% of everything screened.
TAAR1 antagonist – human TAAR1 antagonists, primary screen, Fluo-8 calcium fluorescence, CHO RD-HGA16 cells. AID 624466, 2012. 360,000 compounds, 1.5% hits. antagonist. inhibition, % at 3 µM;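 active means inhibition above a per-plate cutoff, the mean inhibition of test compounds on that plate plus 3 SD, cut at about 49% in these data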
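System: CHO RD-HGA16 cells bearing hTAAR1. Reagent: EC80 β-phenethylamine stimulus. Schedule: seeding 17-24 h prior, 75-min 37 °C, 30-min RT dye loading. Signal: Fluo-8 intracellular calcium dye fluorescence, real-time kinetic reads. Read-out: % inhibition from peak post-agonist over basal fluorescence ratio. Benchmarks: vehicle wells and EC80 agonist wells. Replicates: n of 1.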
TAAR1 ag – human TAAR1 agonists, primary screen, Fluo-8 calcium fluorescence, CHO RD-HGA16 cells; AID 624467, 2012; vehicle wells 0%, saturating PEA agonist 100%; Trace amine-associated receptor 1 (Homo sapiens), Q96RJ0; 360,000 compounds, 0.99% hits; activation, % at 3 µM;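 active means activation above the mean activation of all test compounds in the run plus 3 SD, cut at about 38% in these data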
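Repeats: no replicates (n 1) | Material: CHO-derived RD-HGA16 cells with stable Gα16 and human TAAR1 | Technique: Kinetic Fluo-8 calcium fluorescence | Schedule: 17-24 h seeding, 75 min 37 °C dye, 30 min RT | Evaluation: % activation from peak over basal fluorescence ratio, DMSO-to-PEA scaled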
GPR7 antagonist – GPR7 receptor antagonists, primary screen, cell-based, fluorescence, single concentration; Neuropeptides B/W receptor type 1 (Homo sapiens), P48145; GPR7-expressing cells, fluorescence antagonist assay; inhibition, % at 4.4 µM; 290,000 compounds, 1.1% hits; in the data active means inhibition above about 16%, passing the limit was not always enough;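 further: cells stimulated with the agonist NPW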
OX1R antag-1 – antagonists of human orexin 1 receptor (OX1R). OX1R-expressing cells, FRET antagonist read-out. inhibition, % at 6.6 µM. 330,000 compounds, 1.8% hits; in the data active means inhibition mostly above about 38%, no sharp cut-off; inactive means mostly below about 40%
Target sequence (O43613 whole entry, looked up): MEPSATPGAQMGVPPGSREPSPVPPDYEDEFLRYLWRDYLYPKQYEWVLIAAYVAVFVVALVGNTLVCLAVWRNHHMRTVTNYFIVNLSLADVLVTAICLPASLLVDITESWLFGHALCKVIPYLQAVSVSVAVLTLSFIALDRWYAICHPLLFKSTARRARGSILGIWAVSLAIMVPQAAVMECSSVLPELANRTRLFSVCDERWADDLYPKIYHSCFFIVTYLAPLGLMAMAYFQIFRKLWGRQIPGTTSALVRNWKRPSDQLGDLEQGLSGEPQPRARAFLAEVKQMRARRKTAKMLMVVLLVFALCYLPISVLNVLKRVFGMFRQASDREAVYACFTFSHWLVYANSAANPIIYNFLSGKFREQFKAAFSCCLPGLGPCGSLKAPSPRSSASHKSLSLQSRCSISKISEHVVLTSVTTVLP
CHO parental Ca – ATP-evoked calcium signal inhibitors, parental CHO, primary screen, counter-screen for OX1R antagonist project, cell-based, fluorescence, Fluo-8 calcium dye. parental CHO-K1, ATP-induced calcium, Fluo-8 fluorescence. inhibition, % at 5.6 µM. 330,000 compounds, 0.63% hits. AID 463079, 2010;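 active means inhibition above that plate's mean sample inhibition plus 3 SD, cut at about 26% in these data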
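test system = CHO parental line | reagent = ATP stimulus | measured by = intracellular calcium via Fluo-8 no-wash fluorescent dye | control set = ATP and no-ATP DMSO wells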
OX1R antag-2 – OX1R (HCRTR1) antagonists, primary screen, fluorescence, CHO/OX1R cells, Fluo-8 calcium, orexin A; Fluo-8 calcium fluorescence; inhibition, % at 5 µM; Orexin/Hypocretin receptor type 1 (Homo sapiens), O43613; 330,000 compounds, 0.43% hits; AID 434989, 2010;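 active means inhibition above its plate's threshold, mean inhibition of all tested compounds on the plate plus 3 SD, cut at about 37% in these data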
GPR7 antag conf – GPR7 receptor antagonists, confirmation, cell-based, fluorescence, single concentration | shares compounds with GPR7 antagonist | GPR7-expressing cells, calcium fluorescence antagonist mode | inhibition, % at 4.4 µM | 2,400 compounds, 52% hits | AID 1952, 2009; in the data active means inhibition above about 24%;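 further: stimulated with the GPR7 agonist NPW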
MCHR1 antagonist – MCHR1 antagonists in cells, counter-screen for GPR7 antagonist project, cell-based, fluorescence, human; shares compounds with GPR7 antagonist; MCHR1-expressing cells, fluorescence antagonist assay; inhibition, % at 4.4 µM; 2,400 compounds, 62% hits; AID 2148, 2009; in the data active means inhibition above about 22%
Of the large screens only hits and unclear results are named; the others gave an inactive call (follow-up assays come after a bar, where shown).

CC1CN(S(=O)(=O)c2ccc(NC(=O)c3cc(-c4ccccc4O)n[nH]3)cc2)CC(C)O1 (configuration not stated)	none
CN1C(=O)[C@H]2[C@@H](c3ccccc3)N[C@]3(CCCN(Cc4ccc(F)cc4)C3=O)[C@H]2C1=O	none (no result: GPR7 antagonist, OX1R antag-1, CHO parental Ca, OX1R antag-2)
O=C(O)c1ccc(N/N=C/c2ccc(-c3cccc(Cl)c3)o2)cc1	none
COc1ccc([C@H]2C[C@@H](O)C[C@@H](CCn3cc(-c4ccccc4)nn3)O2)cc1	none (no result: GPR7 antagonist, OX1R antag-1, CHO parental Ca, OX1R antag-2)
COc1ccc(N2CCN(c3oc(COc4ccccc4)nc3C#N)CC2)cc1	GPR7 antagonist 44 | GPR7 antag conf 49 | MCHR1 antagonist 46
CCOC(=O)c1cn[nH]c1NC(=S)Nc1ccc(OC)cc1	GPR7 antagonist 30 | GPR7 antag conf 26 | MCHR1 antagonist inactive
C#CCOCCOCCOCCNc1nc(N2CCN(C(=O)[C@H](Cc3cc4ccccc4[nH]3)n3cc([C@@H](N)CC(C)C)nn3)CC2)nc(N2CCN(C(=O)[C@H](Cc3cc4ccccc4[nH]3)n3cc([C@@H](N)CC(C)C)nn3)CC2)n1	GPR7 antagonist 79.1 (no result: TAAR1 antagonist, TAAR1 ag) | GPR7 antag conf 54.4 | MCHR1 antagonist 33.0
COc1ccc(Cl)cc1C(=O)Nc1ccc(NC(C)=O)cc1	none
Cc1c(N(C)S(=O)(=O)c2cc(C(=O)NCC3CCCO3)ccc2Cl)c(=O)n(-c2ccccc2)n1C (configuration not stated)	none (no result: GPR7 antagonist)
Cc1ccc(C(=O)N2CCN(c3ccc(NC(=O)c4ccc5c(c4)OCCO5)cc3)CC2)cc1	GPR7 antagonist 32 | GPR7 antag conf 33 | MCHR1 antagonist 65
COC(=O)c1cc2c(=O)c3ccccc3oc2nc1/C=C/N(C)C	none (no result: OX1R antag-1, CHO parental Ca, OX1R antag-2)
CC(C)(C)OC(=O)N1CCC[C@@H]1C(=O)N1CCC[C@@H]1C(=O)NCc1ccccc1	none (no result: GPR7 antagonist, OX1R antag-1, CHO parental Ca, OX1R antag-2)
O=[N+]([O-])c1cccc(S(=O)(=O)NCC2CC3CCC2C3)c1 (configuration not stated)	GPR7 antagonist 38 | GPR7 antag conf inactive | MCHR1 antagonist inactive
N#Cc1nc(COc2ccc(Cl)cc2)oc1N1CCN(Cc2ccccc2)CC1	GPR7 antagonist 48 | GPR7 antag conf 50 | MCHR1 antagonist 47
CN(CC(=O)NCc1ccc(F)cc1)CC(=O)Nc1ccc(Cl)c(C(F)(F)F)c1	GPR7 antagonist 28, CHO parental Ca 67, OX1R antag-2 57 | GPR7 antag conf 27 | MCHR1 antagonist 61
c1ccc(CCNc2ccnc3cc4ccccc4cc23)cc1	GPR7 antagonist 37 (no result: OX1R antag-1, CHO parental Ca, OX1R antag-2) | GPR7 antag conf 45 | MCHR1 antagonist 75
COc1ccc(-c2noc(Cc3ccc(Cl)cc3)n2)cc1OC	GPR7 antagonist 24.9 | GPR7 antag conf inactive | MCHR1 antagonist inactive
CN(C)c1ccc(/C=C(\C#N)C(=O)Nc2nc3c(s2)CCN(Cc2ccccc2)C3)cc1	GPR7 antagonist 26 | GPR7 antag conf 33 | MCHR1 antagonist 31
COc1ccc(C2Nc3ccccc3C(=O)N2Cc2ccco2)cc1CN1C(=O)c2ccccc2C1=O (configuration not stated)	none
Cc1c(C(=O)N2CCN(Cc3ccc4c(c3)OCO4)CC2)sc2ncnc(N3CCN(c4ccccc4)CC3)c12	GPR7 antagonist 43.7 | GPR7 antag conf 44.5 | MCHR1 antagonist 81.4
COC(=O)[C@]12C[C@H](CC(=O)N3CCN(C(=O)c4ccco4)CC3)C(=O)N(Cc3ccc4c(c3)OCO4)C1=C[C@H](COCc1ccccc1)O[C@@H]2C	none (no result: GPR7 antagonist, OX1R antag-1, CHO parental Ca, OX1R antag-2)
Cn1nnnc1SCC(=O)Nc1ccc(Oc2ccccc2)cc1	GPR7 antagonist 21.6 | GPR7 antag conf inactive | MCHR1 antagonist inactive
CCOC(=O)N1CN(C(=O)OCC)CN(C(=O)OCC)C1	GPR7 antagonist 17.8 | GPR7 antag conf inactive | MCHR1 antagonist inactive
CC(C)Oc1ccc(OCCNC2CCCC2)cc1	none
